Experimental data reported in PMC7261135 (Journal of medicinal chemistry, 2020).
Read-outs that look alike come from different tables or passages of the source. Values belong to the compound of their own block, whether it stands above or below them.

Assays:
mGluR4 [1] = biological target: T1, mGluR4 (Homo sapiens, UniProt Q14833); experiment: competitive binding assay with [^3H]4 in mGluR4 transfected CHO cells
mGluR4 [2] = biological target: T2, mGluR4 (Rattus norvegicus, UniProt P31423); experiment: PET blocking studies of [^18F]15 binding; assay type: in vivo, Sprague Dawley rats; conditions: rats
Outline: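 Male Sprague Dawley rats under isoflurane/nitrous oxide (1.0–1.5% isoflurane) with a tail-vein catheter. Blocker 1, 2 or 3 mg/kg in saline with 10% DMSO, 5% Tween-20, 85% PBS, given 1 min before iv tracer (18–34 MBq). Dynamic PET 60 min, CT for attenuation correction, MLEM reconstruction. Regional time-activity curves; blocking as percent change from baseline scans.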

[3] = solution stability at pH 5.0, 7.4, 9.4; assay type: physicochemical
[4] = liver microsomal stability; assay type: in vitro ADME, rat
[5] = in vitro plasma stability; assay type: in vitro ADME; conditions: rat plasma (rat serum)
Outline: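 Test compound incubated in rat serum, with diltiazem run alongside as assay QC control.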

mGluR4 [6] = biological target: T2, mGluR4; experiment: PET imaging of [^18F]15, baseline; assay type: in vivo, Sprague Dawley rats; conditions: rats
[7] = ex vivo biodistribution of [^18F]15; assay type: in vivo; conditions: male Sprague Dawley rats
mGluR4 [8] = biological target: T1, mGluR4; experiment: mGluR4 Gi fold shift assay; assay type: cell-based
Outline: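 Split-luciferase GloSensor cAMP biosensor read-out of Gi-coupled mGluR4 signalling. L-SOP concentration-response curves were run with test compound at 3.0 μM and the leftward shift measured; efficacy given relative to glutamate maximum. Data from NIMH PDSP, averaged over at least three independent determinations run in triplicate.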

[9] = Log D7.4, scaled-down shake flask method using [^18F]15; assay type: physicochemical; conditions: octanol/phosphate buffer, pH 7.4
Outline: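 Radiolabelled test compound (74 kBq) was partitioned between octanol and pH 7.4 phosphate buffer, vortexed 2 min and centrifuged 2 min, and both phases were sampled. An octanol aliquot went into fresh octanol/buffer and the cycle was repeated to give six sets. Gamma counting; Log D = log(octanol counts × 10 / buffer counts).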

[10] = rat liver microsomes with NADPH

T2 sequence (P31423 33-912): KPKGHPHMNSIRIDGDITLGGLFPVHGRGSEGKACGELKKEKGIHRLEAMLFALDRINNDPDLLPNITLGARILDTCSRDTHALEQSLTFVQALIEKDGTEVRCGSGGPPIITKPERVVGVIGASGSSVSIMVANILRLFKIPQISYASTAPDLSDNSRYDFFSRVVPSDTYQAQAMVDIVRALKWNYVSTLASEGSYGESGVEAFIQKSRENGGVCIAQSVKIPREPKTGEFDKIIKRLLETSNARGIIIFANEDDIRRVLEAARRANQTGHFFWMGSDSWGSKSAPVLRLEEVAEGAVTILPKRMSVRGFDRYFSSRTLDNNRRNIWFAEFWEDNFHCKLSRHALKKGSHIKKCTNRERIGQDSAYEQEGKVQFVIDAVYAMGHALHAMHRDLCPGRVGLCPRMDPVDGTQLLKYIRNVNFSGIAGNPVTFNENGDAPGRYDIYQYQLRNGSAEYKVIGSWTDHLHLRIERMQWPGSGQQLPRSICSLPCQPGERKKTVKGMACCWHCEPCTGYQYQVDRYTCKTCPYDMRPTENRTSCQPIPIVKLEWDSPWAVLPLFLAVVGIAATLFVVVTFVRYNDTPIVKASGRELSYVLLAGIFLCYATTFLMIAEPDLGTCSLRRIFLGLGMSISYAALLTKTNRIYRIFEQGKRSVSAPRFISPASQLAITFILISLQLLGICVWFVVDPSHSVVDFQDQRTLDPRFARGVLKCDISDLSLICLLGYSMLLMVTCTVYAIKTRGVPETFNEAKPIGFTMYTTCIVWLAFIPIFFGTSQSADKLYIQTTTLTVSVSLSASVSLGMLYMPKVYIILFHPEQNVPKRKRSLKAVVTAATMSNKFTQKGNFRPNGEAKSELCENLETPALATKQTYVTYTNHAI
T1 sequence (Q14833 33-912): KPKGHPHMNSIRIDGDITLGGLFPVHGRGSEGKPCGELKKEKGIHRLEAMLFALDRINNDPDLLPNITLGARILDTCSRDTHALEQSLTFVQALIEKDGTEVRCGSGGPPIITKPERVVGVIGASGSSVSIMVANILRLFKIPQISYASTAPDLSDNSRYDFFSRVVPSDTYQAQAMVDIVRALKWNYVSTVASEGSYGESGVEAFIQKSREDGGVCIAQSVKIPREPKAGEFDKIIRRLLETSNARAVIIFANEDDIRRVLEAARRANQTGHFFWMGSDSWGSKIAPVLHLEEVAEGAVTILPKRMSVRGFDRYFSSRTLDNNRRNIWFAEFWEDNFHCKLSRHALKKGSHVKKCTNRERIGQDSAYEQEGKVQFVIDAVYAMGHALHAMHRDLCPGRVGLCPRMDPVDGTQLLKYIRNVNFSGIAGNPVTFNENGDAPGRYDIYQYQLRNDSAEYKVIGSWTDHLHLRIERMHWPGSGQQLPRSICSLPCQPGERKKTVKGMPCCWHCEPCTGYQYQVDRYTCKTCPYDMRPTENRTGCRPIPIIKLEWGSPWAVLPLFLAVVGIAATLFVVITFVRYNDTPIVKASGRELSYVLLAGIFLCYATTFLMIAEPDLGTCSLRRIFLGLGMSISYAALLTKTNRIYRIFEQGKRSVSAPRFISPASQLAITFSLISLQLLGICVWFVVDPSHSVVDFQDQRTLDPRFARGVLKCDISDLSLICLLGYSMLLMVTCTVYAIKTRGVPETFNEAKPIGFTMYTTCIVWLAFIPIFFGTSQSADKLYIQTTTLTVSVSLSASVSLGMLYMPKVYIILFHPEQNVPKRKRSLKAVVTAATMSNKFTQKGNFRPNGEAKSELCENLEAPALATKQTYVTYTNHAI

IC50 (mGluR4 [1]; read-out: IC50±SE, mGluR4 transfected CHO cells, 2 nM [^3H]4, test compound 0.01 nM to 10 μM): 3.5 ± 0.7 nM | blocking of [^18F]15 binding in striatum (mGluR4 [2]; blocking agent 1 mg/kg): 18% | blocking of [^18F]15 binding in striatum (mGluR4 [2]; blocking agent 2 mg/kg): 20% | blocking of [^18F]15 binding in striatum (mGluR4 [2]; blocking agent 3 mg/kg): 28% | blocking of [^18F]15 binding in the whole brain (mGluR4 [2]; blocking agent 1, 2 or 3 mg/kg, 1 min before tracer): 22–25% | The solution stability: The intact ± SEM at 120 min ([3]; pH = 5.0): 85.9 ± 0.8% | The solution stability: The intact ± SEM at 120 min ([3]; pH = 7.4): 87.9 ± 3.4% | The solution stability: The intact ± SEM at 120 min ([3]; pH = 9.4): 89.3 ± 1.3% | The microsome stability Clint [4, 10]: 54.8 μL/min /mg protein | The microsome stability t1/2 [4, 10]: 25.3 min | The plasma stability: The intact ± SEM at 120 (min%) [5]: 91.5 ± 2.5%
SMILES: CSc1cc(NC(=O)c2ccccn2)ccc1Cl [Compound 13]

time of highest accumulation in the thalamus (mGluR4 [6]; after administration of the ligand): about 2 min | maximum average uptake in the thalamus (mGluR4 [6]; time interval 1–10 min after administration): 1.77±0.26 % ID/cc | accumulation in brain ([7]; at 10 min after iv injection): 0.41±0.18 % ID/g | accumulation in heart ([7]; at 20 min after iv injection): 0.50±0.08 % ID/g | accumulation in liver ([7]; at 20 min after iv injection): 1.33±0.12 % ID/g | accumulation in lungs ([7]; at 20 min after iv injection): 0.58±0.17 % ID/g | accumulation in kidneys ([7]; at 30 min after iv injection): 0.93±0.57 % ID/g
SMILES: [2H]C([2H])([18F])Sc1cc(NC(=O)c2ccccn2)ccc1Cl [[^18F]15, [^18F]-N-(4-chloro-3-((fluoromethyl-d2)thio)phenyl)-picolinamide]

The solution stability: The intact ± SEM at 120 min ([3]; pH = 5.0): 92.7 ± 3.1% | The solution stability: The intact ± SEM at 120 min ([3]; pH = 7.4): 97.3 ± 1.1% | The solution stability: The intact ± SEM at 120 min ([3]; pH = 9.4): 89.1 ± 2.1% | The plasma stability: The intact ± SEM at 120 (min%) [5]: 98.2 ± 6.3%
SMILES: COc1cc(NC(=O)c2ccccn2)ccc1Cl [Compound 4]

The solution stability: The intact ± SEM at 120 min ([3]; pH = 5.0): 94.7 ± 1.4% | The solution stability: The intact ± SEM at 120 min ([3]; pH = 7.4): 99.0 ± 5.7% | The solution stability: The intact ± SEM at 120 min ([3]; pH = 9.4): 69.8 ± 2.6% | The plasma stability: The intact ± SEM at 120 (min%) [5]: 49.0 ± 10.6%
SMILES: COc1ccc([C@@H]2Sc3ccccc3N(CCN(C)C)C(=O)[C@@H]2OC(C)=O)cc1 [Diltiazem]

IC50 (mGluR4 [1]): 3.5 ± 0.5 nM | leftward shift of agonist (L-SOP) response curve (mGluR4 [8]; at 3.0 μM): 7.5 fold | Emax at 3 µM (mGluR4 [8]; read-out: Glu Max efficacy): 98.3% | logD [9]: 3.82 | The solution stability: The intact ± SEM at 120 min ([3]; pH = 5.0): 87.1 ± 0.9% | The solution stability: The intact ± SEM at 120 min ([3]; pH = 7.4): 88.3 ± 1.9% | The solution stability: The intact ± SEM at 120 min ([3]; pH = 9.4): 84.3 ± 1.8% | microsomal CLint ([4]; rat, liver microsomes): 24.2 µL/min/mg | The plasma stability: The intact ± SEM at 120 (min%) [5]: 84.5 ± 10.2%
SMILES: [2H]C([2H])(F)Sc1cc(NC(=O)c2ccccn2)ccc1Cl [Compound 15, N-(4-Chloro-3-((fluoromethyl-d2)thio)phenyl)picolinamide]
